{"data": "Results pooled from the literature", "RPS6KA3 C-terminal kinase domain": "Ribosomal protein S6 kinase alpha-3, C-terminal kinase domain (RPS6KA3, Homo sapiens, UniProt P51812)", "RPS6KA3": "Ribosomal protein S6 kinase alpha-3 (RPS6KA3, Homo sapiens, UniProt P51812)", "RPS6KA3 N-terminal kinase domain": "Ribosomal protein S6 kinase alpha-3, N-terminal kinase domain (RPS6KA3, Homo sapiens, UniProt P51812)", "note": "Compare with care: the assays were run in different laboratories."}
{"SMILES": "CCOCCn1cc(C(=O)Nc2ccc(-n3nc(-c4cccnc4)cc3C(F)(F)F)cn2)ccc1=O", "target": "RPS6KA3 C-terminal kinase domain", "assay": "cell-free assay, competition with immobilised ligand", "conditions": "1 µM", "quantity": "remaining binding", "result": "87%"}
{"SMILES": "CC/C(=N\\NC(=O)C(C)Nc1ccccc1)c1ccc(O)c(C)c1O (centres unmarked)", "target": "RPS6KA3", "assay": "enzyme activity, inhibitor", "conditions": "0.1 µM", "quantity": "inhibition", "result": "45.7%"}
{"SMILES": "COc1ccnn2ncc(-c3ccnc(N(C)C)n3)c12", "target": "RPS6KA3 C-terminal kinase domain", "assay": "binding, competition with immobilised ligand", "conditions": "1 µM", "quantity": "remaining binding", "result": "100%"}
{"SMILES": "CCCCNc1ncc2c(-c3ccc(F)cc3)nn(C[C@H]3CC[C@H](N)CC3)c2n1", "target": "RPS6KA3 N-terminal kinase domain", "assay": "target engagement in cells, inhibitor, chemoproteomics", "conditions": "20 mM", "quantity": "inhibition", "result": "32.6%"}
{"SMILES": "COc1cc2ncnc(Nc3ccc(Oc4ccccc4)c(C)c3C)c2cc1OC", "target": "RPS6KA3", "assay": "enzyme activity, inhibitor", "conditions": "1 µM", "quantity": "inhibition", "result": "-1%"}
{"SMILES": "Oc1cccc(-c2nc(N3CCOCC3)c3oc4ncccc4c3n2)c1", "target": "RPS6KA3", "assay": "enzyme activity, inhibitor", "conditions": "10 µM", "quantity": "remaining activity", "result": "96%"}
{"SMILES": "COc1cccc2c(NCc3ccccc3)nc(-n3c(N)nc4ccccc43)nc12", "target": "RPS6KA3 N-terminal kinase domain", "assay": "target engagement in cells, inhibitor, chemoproteomics", "conditions": "20 mM", "quantity": "inhibition", "result": "34.2%"}
{"SMILES": "CCCOc1ccc([C@H]2[C@H](C(=O)O)[C@@H](c3ccc4c(c3)OCO4)CN2CC(=O)Nc2c(CC)cccc2CC)cc1", "target": "RPS6KA3 C-terminal kinase domain", "assay": "cell-free assay, competition with immobilised ligand", "conditions": "1 µM", "quantity": "remaining binding", "result": "73%"}
{"SMILES": "Cc1ccc(C(=O)Nc2ccc(CN3CCN(C)CC3)c(C(F)(F)F)c2)cc1C#Cc1cnc2cccnn12", "target": "RPS6KA3", "assay": "enzyme activity, inhibitor", "conditions": "23.5 nM", "quantity": "activity vs control", "result": "82%"}
{"SMILES": "Cn1cncc1C1=CN(c2ncnc3[nH]cnc23)CCS1", "target": "RPS6KA3", "assay": "enzyme activity, inhibitor, radiometric", "conditions": "2 µM", "quantity": "inhibition", "result": "66%"}
{"SMILES": "CCCOc1ccc(OC)c(F)c1C(=O)c1ccc(C(=O)N[C@@H]2CNC[C@H]2NC(=O)c2ccc3[nH]ncc3c2)cc1", "target": "RPS6KA3", "assay": "enzyme activity, inhibitor", "conditions": "10 µM", "quantity": "remaining activity", "result": "12%"}
{"SMILES": "C[C@@H]1CCN(c2nccc(-c3cnn4ncccc34)n2)C1", "target": "RPS6KA3 N-terminal kinase domain", "assay": "binding, competition with immobilised ligand", "conditions": "1 µM", "quantity": "remaining binding", "result": "74%"}
{"SMILES": "CC(C)(O)[C@H]1CC[C@H](Nc2ccc3ncc(-c4cccc(C(F)(F)F)c4)n3n2)CC1", "target": "RPS6KA3", "assay": "enzyme activity, inhibitor", "conditions": "1 µM", "quantity": "remaining activity", "result": "90.6%"}
{"SMILES": "Cc1ccc(Nc2nccc(N(C)c3ccc4c(C)n(C)nc4c3)n2)cc1S(N)(=O)=O", "target": "RPS6KA3", "assay": "enzyme activity, inhibitor", "conditions": "10 µM", "quantity": "inhibition", "result": "56%"}
{"SMILES": "CC(C)(C)C(=O)c1sc(NC2CCCCC2)nc1N", "target": "RPS6KA3", "assay": "enzyme activity, inhibitor", "conditions": "10 µM", "quantity": "remaining activity", "result": "104%"}
{"SMILES": "c1cnn2ncc(-c3ccnc(N4CCC45COC5)n3)c2c1", "target": "RPS6KA3 C-terminal kinase domain", "assay": "binding, competition with immobilised ligand", "conditions": "1 µM", "quantity": "remaining binding", "result": "100%"}
{"SMILES": "FC(F)(F)Oc1cccc(-c2cnc3ccc(-c4ccncc4)nn23)c1", "target": "RPS6KA3", "assay": "enzyme activity, inhibitor, radiometric", "conditions": "1 µM", "quantity": "activity vs control", "result": "105%"}
{"SMILES": "COc1ccc2c(c1)O[C@H](c1ccc(OC)c(OC)c1)C[C@@H]2NC(=O)C1(c2ccc3c(c2)OC(F)(F)O3)CC1", "target": "RPS6KA3 C-terminal kinase domain", "assay": "cell-free assay, competition with immobilised ligand", "conditions": "1 µM", "quantity": "remaining binding", "result": "93%"}
{"SMILES": "O=C1NC(=O)c2cc(Nc3ccc(F)cc3)c(Nc3ccc(F)cc3)cc21", "target": "RPS6KA3", "assay": "cell-free assay", "conditions": "0.5 µM", "quantity": "remaining signal", "result": "118%"}
{"SMILES": "CN(C)C(=O)Cn1cc(-c2nc([C@@](C)(c3ccc(-c4cnc(N)nc4)cc3)C3CC3)no2)cn1", "target": "RPS6KA3 N-terminal kinase domain", "assay": "cell-free assay, competition with immobilised ligand", "conditions": "1 µM", "quantity": "remaining binding", "result": "83%"}
{"SMILES": "COc1cc(Nc2cnc(C#N)c(O[C@H](C)CN(C)C)n2)ncc1-c1cnn(C)c1", "target": "RPS6KA3", "assay": "enzyme activity, inhibitor, radiometric", "conditions": "1 µM", "quantity": "remaining activity", "result": "9%"}
{"SMILES": "CNC(=O)c1cc(Oc2ccc(NC(=O)Nc3ccc(Cl)c(C(F)(F)F)c3)cc2)ccn1", "target": "RPS6KA3", "assay": "enzyme activity, inhibitor", "conditions": "10 µM", "quantity": "inhibition", "result": "46%"}
{"SMILES": "CN(c1nccc(-c2cnn3ncccc23)n1)C1CC1", "target": "RPS6KA3 C-terminal kinase domain", "assay": "binding, competition with immobilised ligand", "conditions": "1 µM", "quantity": "remaining binding", "result": "100%"}
{"SMILES": "O=C(NC[C@@H]1[C@H]2CN(C(=O)OCc3cc(C(F)(F)F)cc(C(F)(F)F)c3)C[C@@H]12)c1ccc2[nH]nnc2c1", "target": "RPS6KA3 N-terminal kinase domain", "assay": "cell-free assay, competition with immobilised ligand", "conditions": "1 µM", "quantity": "remaining binding", "result": "94%"}
{"SMILES": "N#CCCc1ccc2c(c1)-c1[nH]c3ccc([N+](=O)[O-])cc3c1CC(=O)N2", "target": "RPS6KA3", "assay": "cell-free assay", "conditions": "0.5 µM", "quantity": "remaining signal", "result": "28.6%"}
{"SMILES": "Cc1cnc(NC2CCOCC2)nc1-n1cnc(C(=O)NC(CN)c2cc(F)cc(Cl)c2)c1 (centres unmarked)", "target": "RPS6KA3", "assay": "enzyme activity, inhibitor, radiometric", "conditions": "1 µM", "quantity": "remaining activity", "result": "21%"}
{"SMILES": "O=C(Nc1cnn(-c2csc(C(=O)NC3COC3)c2)c1)Nc1c(F)cccc1Cl", "target": "RPS6KA3", "assay": "enzyme activity, inhibitor", "conditions": "5 µM", "quantity": "remaining activity", "result": "79.9%"}
{"SMILES": "COc1cc(Cl)c(C(=O)N[C@@H](CN[C@H]2CC[C@@H](N)CC2)Cc2ccc(C#N)cc2)cc1-c1ccc(CN[C@H](C)c2ccc(C)cc2)o1", "target": "RPS6KA3", "assay": "enzyme activity, inhibitor", "conditions": "1 µM", "quantity": "remaining activity", "result": "72%"}
{"SMILES": "CCN(CC)c1ccc(C2=NNC(=O)CC2C)cc1[N+](=O)[O-] (centres unmarked)", "target": "RPS6KA3", "assay": "enzyme activity, inhibitor", "conditions": "10 µM", "quantity": "remaining activity", "result": "100%"}
{"SMILES": "O=C(NCc1ncc(C(F)(F)F)cc1Cl)c1ccc2c(c1)C1(CCS(=O)(=O)CC1)[C@@H](C1CC1)N2S(=O)(=O)c1ccc(F)cc1", "target": "RPS6KA3 C-terminal kinase domain", "assay": "cell-free assay, competition with immobilised ligand", "conditions": "1 µM", "quantity": "remaining binding", "result": "82%"}
{"SMILES": "Nc1nc(NC2CCCCC2)sc1C(=O)c1ccccc1", "target": "RPS6KA3", "assay": "enzyme activity, inhibitor", "conditions": "10 µM", "quantity": "remaining activity", "result": "85%"}
{"SMILES": "COc1cc(Nc2c(C#N)cnc3cc(OCCCN4CCN(C)CC4)c(OC)cc23)c(Cl)cc1Cl", "target": "RPS6KA3", "assay": "cell-free assay", "conditions": "0.5 µM", "quantity": "remaining signal", "result": "80.1%"}
{"SMILES": "N[C@@H]1CCN(c2nccc(-c3cnn4ncccc34)n2)C1", "target": "RPS6KA3 N-terminal kinase domain", "assay": "binding, competition with immobilised ligand", "conditions": "1 µM", "quantity": "remaining binding", "result": "100%"}
{"SMILES": "Nc1ncnc2occ(-c3ccc(NC(=O)Nc4cc(C(F)(F)F)ccc4F)cc3)c12", "target": "RPS6KA3 N-terminal kinase domain", "assay": "cell-free assay, inhibitor", "conditions": "20 µM", "quantity": "remaining signal", "result": "0.4%"}
{"SMILES": "CC1CCCN1c1nccc(-c2cnn3ncccc23)n1 (centres unmarked)", "target": "RPS6KA3 N-terminal kinase domain", "assay": "binding, competition with immobilised ligand", "conditions": "1 µM", "quantity": "remaining binding", "result": "100%"}
{"SMILES": "C[C@H](c1ccc(F)cc1)N(Cc1cccc(C(=O)O)c1)C(=O)c1cnc2ccccc2c1", "target": "RPS6KA3 C-terminal kinase domain", "assay": "cell-free assay, competition with immobilised ligand", "conditions": "1 µM", "quantity": "remaining binding", "result": "89%"}
{"SMILES": "Cc1ccc(NC(=O)c2ccc(C)c(C(F)(F)F)c2)cc1C#Cc1nn(C2CCC(O)CC2)c2ncnc(N)c12 (centres unmarked)", "target": "RPS6KA3", "assay": "cell-free assay", "conditions": "10 µM", "quantity": "remaining signal", "result": "44%"}
{"SMILES": "O=C(O)c1cc(-c2ccc(C3CCNCC3)cc2)c2ccc(-c3ccc(C(F)(F)F)cc3)cc2c1", "target": "RPS6KA3 C-terminal kinase domain", "assay": "cell-free assay, competition with immobilised ligand", "conditions": "1 µM", "quantity": "remaining binding", "result": "80%"}
{"SMILES": "CC(C)(C)c1nc(-c2cccc(NS(=O)(=O)c3c(F)cccc3F)c2F)c(-c2ccnc(N)n2)s1", "target": "RPS6KA3", "assay": "enzyme activity, inhibitor, radiometric", "conditions": "1 µM", "quantity": "remaining activity", "result": "77%"}
{"SMILES": "CN(C)C1CCN(CC#Cc2nn(C3CCCC3)c3nc(NCc4ccccc4)ncc23)C1 (centres unmarked)", "target": "RPS6KA3", "assay": "enzyme activity, inhibitor, FRET", "conditions": "10 µM", "quantity": "inhibition", "result": "15%"}
{"SMILES": "COc1cc2ncnc(Nc3ccc(F)c(Cl)c3)c2cc1OCCCN1CCOCC1", "target": "RPS6KA3", "assay": "cell-free assay", "conditions": "0.5 µM", "quantity": "remaining signal", "result": "100%"}
